Results gathered from unrelated publications.
Lines come from different studies, so protocols differ.
Target: Tyrosine-protein kinase ABL2 (ABL2, Homo sapiens, UniProt P42684)

Compound	test	setting	measurement	value
O=C1Nc2ccc(Cl)cc2C1=Cc1cc(Cl)c(O)c(Cl)c1	cell-free assay	0.5 µM	remaining signal	80.4%
Nc1ncnc2occ(-c3ccc(NC(=O)Nc4cc(C(F)(F)F)ccc4F)cc3)c12	cell-free assay, inhibitor	20 µM	remaining signal	0.65%
Cc1cnc(NC2CCOCC2)nc1-n1cnc(C(=O)NC(CN)c2cc(F)cc(Cl)c2)c1 (stereo not shown)	enzyme activity, inhibitor, radiometric	1 µM	remaining activity	87%
O=C(Nc1ccc(Oc2ccc(F)cc2)cc1)N1CCc2ncccc2[C@H]1c1ccc(F)cc1	cell-free assay, competition with immobilised ligand	1 µM	remaining binding	88%
Cc1ccc(NC(=O)c2ccc(C)c(C(F)(F)F)c2)cc1C#Cc1nn(C2CCC(O)CC2)c2ncnc(N)c12 (stereo not shown)	cell-free assay	10 µM	remaining signal	0%
Cc1c(NC(=O)c2cc(C(N)=O)nc3cc(F)ccc23)c(C(F)(F)F)nn1Cc1ccc(C(C)(C)C)cc1	cell-free assay, competition with immobilised ligand	1 µM	remaining binding	87%
CNC(=O)c1cc(Oc2ccc(NC(=O)Nc3ccc(Cl)c(C(F)(F)F)c3)cc2)ccn1	enzyme activity, inhibitor	10 µM	inhibition	48%
Cc1nccc(COC(=O)N2C[C@@H]3[C@@H](CNC(=O)c4ccc5[nH]nnc5c4)[C@@H]3C2)n1	cell-free assay, competition with immobilised ligand	1 µM	remaining binding	90%
CCN(CC)c1ccc(C2=NNC(=O)CC2C)cc1[N+](=O)[O-] (stereo not shown)	enzyme activity, inhibitor	10 µM	remaining activity	89%
CC/C(=N\NC(=O)NCc1cccc(O)c1)c1ccc(O)c(C)c1O	enzyme activity, inhibitor	0.1 µM	inhibition	-0.2%
Cc1sc(C(=O)NC2COC2)cc1-n1cc(NC(=O)Nc2c(F)cccc2Cl)cn1	enzyme activity, inhibitor	10 µM	remaining activity	123%
Cc1ccc(C(=O)NCc2ccsc2)cc1C#Cc1cn(C(C)C)c2ncnc(N)c12	enzyme activity, inhibitor	1 µM	activity vs control	6%
Cc1ccc(C(=O)Nc2ccc(CN3CCN(C)CC3)c(C(F)(F)F)c2)cc1C#Cc1cnc2cccnn12	enzyme activity, inhibitor	23.5 nM	remaining activity	3.2%
Cc1ccc(Nc2nccc(N(C)c3ccc4c(C)n(C)nc4c3)n2)cc1S(N)(=O)=O	enzyme activity, inhibitor	0.3 µM	inhibition	24%
N#CCCc1ccc2c(c1)-c1[nH]c3ccc([N+](=O)[O-])cc3c1CC(=O)N2	cell-free assay	0.5 µM	remaining signal	49.8%
CN(C)c1ncnc(-c2ccc3nc(Nc4cc(CN5CCN(C(=O)CC(F)(F)F)CC5)ccn4)[nH]c3c2)c1Cl	cell-free assay, competition with immobilised ligand	1 µM	remaining binding	71%
CCCS(=O)(=O)Nc1ccc(F)c(C(=O)c2c[nH]c3ncc(-c4ccc(Cl)cc4)cc23)c1F	enzyme activity, inhibitor	1 µM	inhibition	< 20%
COc1cc(Cl)c(C(=O)N[C@@H](CN[C@H]2CC[C@@H](N)CC2)Cc2ccc(C#N)cc2)cc1-c1ccc(CN[C@H](C)c2ccc(C)cc2)o1	enzyme activity, inhibitor	1 µM	remaining activity	87%
COCCOc1nc(-c2ccc(Cl)nc2)nc2c1CN(C(=O)c1ncn3ccccc13)CC2	cell-free assay, competition with immobilised ligand	0.1 µM	remaining binding	100%
CC(C)(C)c1nc2c(s1)c1nc(N)ncc1c1ccc(NS(=O)(=O)c3c(F)cccc3F)c(F)c12	enzyme activity, inhibitor, radiometric	1 µM	remaining activity	99%
O=C1NC(c2ccccn2)Sc2ccccc21 (stereo not shown)	cell-free assay, competition with immobilised ligand	1 µM	remaining binding	85%
COc1cc2ncnc(Nc3ccc(Oc4ccccc4)c(C)c3C)c2cc1OC	enzyme activity, inhibitor	1 µM	inhibition	6%
